Measurements: ChEMBL document CHEMBL3580596, “Discovery of Multitarget Antivirals Acting on Both the Dengue Virus NS5-NS3 Interaction and the Host Src/Fyn Kinases” (J Med Chem, 2015)
Activity calls are given as the source filed them. The calls are words filed in the database; no cut-off is given here.

Legend:
dengue virus type 2 [1] = test: Antiviral activity against DENV serotype 2 strain New Guinea V infected in African green monkey Vero B cells assessed as inhibition of virus replication after 4 days by qRT-PCR analysis; assay type: functional, organism-based; conditions: 96 h
Summary of the method: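 Vero-B cells, 5×10^4/well, infected one day after seeding with 100 CCID50 DENV-2 NGC for 2 h, then washed 3 times. Cultured 4 days with 5-fold compound dilutions (50–0.08 μg/mL) in medium with 2% FBS. Supernatant viral RNA measured by RT-qPCR; EC50 (50% inhibition of RNA replication) found by logarithmic interpolation.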

[2] = Selectivity index, ratio of CC50 for African green monkey Vero B cells to EC50 for DENV serotype 2 strain New Guinea V
dengue virus type 2 [3] = test: Inhibition of DENV2 His- and FLAG-tagged NS3 and NS5 protein interaction at 500 uM after 1 hr by alphascreen assay
[4] = Cytotoxicity against african green monkey Vero B cells; assay type: cell-based; conditions: chlorocebus sabaeus
Summary of the method: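 Uninfected Vero-B cells treated with compound dilutions; CC50 taken as concentration giving 50% reduction of metabolic activity or cell growth. Read-out by MTS/PMS (yield-assay series) or by 7-day methylene blue staining with microscopic scoring (CPE series, 1:2 dilutions from 100 μg/mL).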

[5] = target: Tyrosine-protein kinase Fyn (Homo sapiens) (UniProt P06241); test: Inhibition of human his-tagged full length Fyn active enzyme using KVEKIGEGTYGVVYK substrate by scintillation counting analysis
[6] = target: Proto-oncogene tyrosine-protein kinase Src (Homo sapiens) (UniProt P12931); test: Inhibition of human his-tagged full length Src active enzyme using KVEKIGEGTYGVVYK substrate by scintillation counting analysis
dengue virus type 2 [7] = test: Antiviral activity against DENV serotype 2 strain New Guinea V infected in African green monkey Vero B cells assessed as inhibition of virus-induced cytopathogenic effect after 7 days; assay type: functional, organism-based
Summary of the method: (§1)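 Vero-B cells, 7×10^3/well, adhered overnight, then given 1:2 serial dilutions (start 100 μg/mL) plus 100 CCID50 DENV-2 NGC (virus grown in C6/36 cells) in MEM with 2% FBS. After 7 days, fixed with ethanol and stained with 1% methylene blue. EC50 for 50% inhibition of virus-induced CPE comes from microscopic scoring of each well.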

[8] = target: Proto-oncogene tyrosine-protein kinase Src (Homo sapiens) (UniProt P12931); test: Inhibition of human his-tagged full length Src active enzyme using KVEKIGEGTYGVVYK substrate at 100 uM by scintillation counting analysis
[9] = target: Tyrosine-protein kinase Fyn (Homo sapiens) (UniProt P06241); test: Inhibition of human his-tagged full length Fyn active enzyme using KVEKIGEGTYGVVYK substrate at 100 uM by scintillation counting analysis
Dengue virus = test: Antiviral activity against DENV by CPE-reduction assay; assay type: functional, organism-based; summary of the method: as §1
dengue virus type 2 [10] = test: Inhibition of DENV2 His- and FLAG-tagged NS3 and NS5 protein interaction at 50 uM after 1 hr by alphascreen assay
Summary of the method: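 Wheat-germ cell-free expressed HF-NS3 (or HF-DHFR as negative control) and GST-tagged biotinylated NS5, 25 nM each, incubated 1 h at room temperature with compound (0.5% DMSO) in Tris pH 7.5/NaCl/MgCl2/DTT/BSA/Tween-20 buffer. Then anti-FLAG IgG, protein A acceptor and streptavidin donor beads added for 1 h; luminescence expressed as % of DMSO control, n=2.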

dengue virus type 2 [11] = test: Ratio of ribavirin EC50 to compound EC50 for DENV serotype 2 strain New Guinea V infected in African green monkey Vero B cells assessed as inhibition of virus-induced cytopathogenic effect after 7 days; assay type: functional
dengue virus type 2 [12] = test: Antiviral activity against DENV serotype 2 strain New Guinea V infected in African green monkey Vero B cells assessed as RNA replication after 4 days by RT-qPCR analysis; assay type: functional, organism-based
Summary of the method: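 Vero-B cells (5×10^4/well) infected 2 h with DENV-2 NGC (100 CCID50), washed 3×, then cultured 4 days with 5-fold serial compound dilutions (50 – 0.08 μg/mL) in MEM with 2% FBS. Viral RNA in supernatant quantified by RT-qPCR; EC50 (50% inhibition of viral RNA replication) by logarithmic interpolation.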

[13] = Dengue virus, New Guinea V, Vero, 168 h, read-out: EC50

Proto-oncogene tyrosine-protein kinase Src (Homo sapiens), sequence (P12931 2-536 limits assumed): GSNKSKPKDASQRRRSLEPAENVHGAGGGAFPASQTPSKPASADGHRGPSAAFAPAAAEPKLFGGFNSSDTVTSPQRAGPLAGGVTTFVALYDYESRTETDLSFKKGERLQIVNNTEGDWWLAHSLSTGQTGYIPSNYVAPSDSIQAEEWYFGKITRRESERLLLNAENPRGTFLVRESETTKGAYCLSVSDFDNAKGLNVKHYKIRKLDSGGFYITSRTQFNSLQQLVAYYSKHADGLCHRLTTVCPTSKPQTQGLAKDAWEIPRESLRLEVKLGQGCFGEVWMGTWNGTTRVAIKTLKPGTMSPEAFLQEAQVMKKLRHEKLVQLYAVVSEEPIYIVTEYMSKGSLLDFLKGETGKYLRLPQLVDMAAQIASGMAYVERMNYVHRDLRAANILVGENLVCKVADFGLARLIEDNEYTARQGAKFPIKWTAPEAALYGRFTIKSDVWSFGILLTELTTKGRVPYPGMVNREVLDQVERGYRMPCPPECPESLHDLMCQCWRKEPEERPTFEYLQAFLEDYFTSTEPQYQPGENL
Tyrosine-protein kinase Fyn (Homo sapiens), sequence (P06241 2-537 limits assumed): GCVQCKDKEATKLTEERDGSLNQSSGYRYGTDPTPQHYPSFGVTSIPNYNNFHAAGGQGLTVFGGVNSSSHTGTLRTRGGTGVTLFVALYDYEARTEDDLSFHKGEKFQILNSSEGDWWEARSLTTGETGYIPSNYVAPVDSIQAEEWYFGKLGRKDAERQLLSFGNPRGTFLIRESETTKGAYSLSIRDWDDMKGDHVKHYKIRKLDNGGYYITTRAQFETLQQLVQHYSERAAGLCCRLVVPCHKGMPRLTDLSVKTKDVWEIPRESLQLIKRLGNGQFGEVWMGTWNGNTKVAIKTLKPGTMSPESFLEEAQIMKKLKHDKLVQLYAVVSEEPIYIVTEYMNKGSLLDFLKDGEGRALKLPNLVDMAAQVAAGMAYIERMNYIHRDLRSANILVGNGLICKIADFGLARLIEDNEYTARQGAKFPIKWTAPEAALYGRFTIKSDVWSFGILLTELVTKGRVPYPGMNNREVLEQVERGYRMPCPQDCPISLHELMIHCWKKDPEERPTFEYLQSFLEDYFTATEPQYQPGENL

| Structure (SMILES) | EC50 (dengue virus type 2 [1]) [µM] | Ratio CC50/EC50 [2] | inhibition (dengue virus type 2 [3]) | CC50 [4] [µM] | ID50 [5] [µM] | ID50 [6] [µM] | EC50 (dengue virus type 2 [7]; vero) | other results |
| --- | --- | --- | --- | --- | --- | --- | --- | --- |
| CC(=O)c1ccc(Nc2nc(NCCO)nc3[nH]cnc23)cc1 | 72 | 2 | Active | 160 | – | – | – | – |
| Oc1cccc(Nc2nc(NCc3ccccc3)nc3[nH]cnc23)c1 | 69 | >2 | Active | > 150 | 4.1 | 3.7 | – | – |
| COc1ccc2c(Nc3ccc(Cl)cc3Cl)c(C#N)cnc2c1 | – | – | – | 19 | 2 | 0.2 | Not Active | – |
| Cc1cc(OCc2ccc(F)cc2F)cc(=O)n1Cc1cn(Cc2cccc(C(F)(F)F)c2)nn1 | – | – | – | 40 | – | – | Not Active | inhibition [8]: inactive; inhibition [9]: inactive |
| NC(=O)c1ncn([C@@H]2O[C@H](CO)[C@@H](O)[C@H]2O)n1 [RIBAVIRIN] | 42 | >10 | – | 409 | – | – | – | – |
| CC(C)CCNc1nc(Nc2cccc(O)c2)c2nc[nH]c2n1 | 20 | 8 | Active | 151 | 1.7 | 1.7 | – | – |
| COc1ccc2c(Nc3ccc(N4CCN(C)CC4)cc3)c(C#N)cnc2c1 | – | – | – | 7.9 | – | – | Not Active | inhibition [8]: inactive; inhibition [9]: inactive |
| COc1ccc(Cn2c(C)cc(OCc3cccc(F)c3)cc2=O)cc1 | – | – | – | < 6.4 | – | – | – | EC50 (dengue virus type 2 [7]; [13]): < 6.4 µM; inhibition [8]: inactive; inhibition [9]: inactive |
| CN1CCN(CCOc2cc(OC3CCOCC3)c3c(Nc4c(Cl)ccc5c4OCO5)ncnc3c2)CC1 [SARACATINIB] | – | – | – | – | – | – | – | EC50 (Dengue virus): 6 µM |
| NS(=O)(=O)c1ccc(Nc2nc(N3CCN(CCO)CC3)nc3[nH]cnc23)cc1 | – | – | Active | – | 4.8 | 7.4 | Not Active | – |
| NS(=O)(=O)c1ccc(Nc2nc(N3CCN(CCO)CC3)nc3nc[nH]c23)cc1 | – | – | – | 437 | – | – | – | – |
| CNc1nc(Nc2cccc(O)c2)c2nc[nH]c2n1 | 5.3 | 32 | Active | 168 | 3.6 | – | – | inhibition (dengue virus type 2 [10]): 33%; Ratio EC50 (dengue virus type 2 [11]): 10; ID50 [8]: 4.9 µM; inhibition (dengue virus type 2 [12]): Dose-dependent effect |
| Cc1cc(OCc2ccc(F)cc2F)cc(=O)n1Cc1cn(Cc2cccc(Br)c2)nn1 | – | – | – | 36 | – | – | Not Active | – |
| NS(=O)(=O)c1ccc(Nc2nc(N3CCOCC3)nc3[nH]cnc23)cc1 | – | – | Active | 373 | 0.5 | 0.9 | Not Active | – |
| CNc1nc(Nc2ccc(C(C)=O)cc2)c2nc[nH]c2n1 | 42 | >4 | Active | > 177 | – | – | – | – |
| COc1cc2ncc(C#N)c(Nc3ccc(Cl)cc3Cl)c2cc1OC | – | – | – | < 5.7 | 0.22 | 0.03 | – | EC50 (dengue virus type 2 [7]; [13]): < 5.7 µM |
| Cc1nc(Nc2ncc(C(=O)Nc3c(C)cccc3Cl)s2)cc(N2CCN(CCO)CC2)n1 [DASATINIB] | – | – | – | – | – | – | – | EC50 (Dengue virus): 1 µM |
| OCCN1CCN(c2nc(Nc3ccccc3)c3nc[nH]c3n2)CC1 | – | – | Active | 474 | 4.2 | 4.2 | Not Active | – |
| CC(=O)c1ccc(Nc2nc(NCCC(C)C)nc3[nH]cnc23)cc1 | 59 | 1 | Active | 85 | – | – | – | – |
